Source: ChEMBL document CHEMBL4513216, “Probing the Open Global Health Chemical Diversity Library for Multistage-Active Starting Points for Next-Generation Antimalarials” (ACS Infect Dis, 2020)

Test: Toxicity liver stage against HepG2, at 10uM
Format: cell-based
Set-up: test concentration 10 uM, cell line HepG2-A16-CD81EGFP
Conditions: human, HepG2-A16-CD81EGFP cells; read-out: INHIBITION
Outline: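 Uninfected HepG2-A16-CD81EGFP cells, 3 × 10^3 per well, 1536-well, plated on prespotted compound at 10 μM final, parasite-free screening media added to match infected plates; puromycin 10 μM positive, DMSO 0.5% negative; run in parallel with 48 h PbLuc assay at 37 °C, 5% CO2; viability by CellTiter-Glo luminescence, normalized to controls.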

SMILES | cytotoxicity at 10 µM
NS(=O)(=O)c1cccnc1Nc1cccc(Cl)c1Cl | -2.19%
N#Cc1ncn(CC(=O)Cc2c(F)cccc2Cl)n1 | -1.45%
CN1CCC(N(C)C(=O)c2cnn(-c3ccccc3Br)c2N)CC1 | -5.63%
Cn1ccc2cc(C(=O)NC3CCOC(C)(C)C3)ccc21 (stereo unspecified) | 1.67%
O=C(COc1ccccc1)NCC1CCN(Cc2ccsc2)CC1 | -4.59%
CC(O)(CCc1ccccc1)CNC(=O)c1ccc(F)cc1 (stereo unspecified) | -70.3%
COc1ncccc1C(=O)Nc1ccccc1-c1ccc(=O)n(C)n1 | -0.843%
CCN1C(=O)C(c2ccccc2)CC12CCN(S(C)(=O)=O)CC2 (stereo unspecified) | 3.2%
COc1ncccc1CN1C[C@@H]2C[C@@H](C(=O)NCC3CC3)N(C)[C@@H]2C1 | 1.2%
O=C(Cn1nc(Br)nc1Br)N1CCCC1 | 5.38%
CCN1C(=O)CCCC12CCCN(C(=O)c1cnccn1)C2 (stereo unspecified) | 2.63%
CNC(=O)C1CCN(S(C)(=O)=O)CC1 | -4.81%
Fc1cccc(Cl)c1CNCCOc1ccccn1 | -11.4%
Oc1ccc(Cl)cc1CNCc1cccc(C(F)(F)F)c1 | -6.13%
Cc1ccc2c(cnn2CCC(=O)NCc2csc(C3CC3)n2)c1 | 4.88%
c1cnnc(N[C@@H]2CC[C@@H]3CN(Cc4ccc5[nH]ccc5c4)C[C@@H]32)c1 | -7.81%
CC(C)n1nnc(CC(=O)NCC2(c3ccccc3F)CCOCC2)n1 | 2.35%
CC(C)S(=O)(=O)N1CCC(c2cc3n(n2)[C@@H](C(F)(F)F)C[C@@H](C)N3)C1 (stereo partly specified) | -1.96%
Cc1ccc2c(c1)OC(C)CN2C(=O)c1c[nH]c(C)cc1=O (stereo unspecified) | 2.36%
CS(=O)(=O)c1ccc(NCc2ccccc2)cn1 | 13.2%
CCc1nc(C2CCCN2C(=O)c2cnc3n[nH]c(C)c3c2)no1 (stereo unspecified) | 7.76%
CN(c1ncccc1C#N)C1CCN(Cc2ccncc2)CC1 | -2.86%
CNC(=O)C1CCCCN1C(=O)c1sc(-c2ccc(C)o2)nc1C (stereo unspecified) | 4.45%

SMILES | cytotoxicity at 10 µM
COCCC(=O)N(CCC#N)c1ccc(C)c(C)c1 | 3.43%
Cc1ccc(S(=O)(=O)N2CCOCC2C(N)=O)c(F)c1 (stereo unspecified) | -5.22%
CN1CCN(CCOc2ccc(NC(=O)c3ccncc3)cc2)CC1 | -5.18%
CCc1ccc(CNC2(c3ccc(F)cc3)CCOCC2)o1 | 4.68%
CSCC1CCCN1CCc1ccncc1 (stereo unspecified) | 0.684%
CCCC(C)N(C)Cc1nnc(-c2ccco2)o1 (stereo unspecified) | 2.49%
CC(=O)NCC1CCN(C(=O)NCc2ccc3c(c2)OCCO3)CC1 | -7.11%
COc1cccc(CN(C)c2ncc(C(N)=O)cc2Cl)c1 | 2.53%
CC(C)N(Cc1cccc(Cl)c1)Cc1nnsc1Cl | 2.56%
Cc1nc(CCNC(=O)NC2CCCc3c2cnn3CCO)cs1 (stereo unspecified) | 6.68%
CC(C(=O)Nc1nccs1)N1CCc2nn(C)c(=O)cc2C1 (stereo unspecified) | 9.17%
Cc1cn2c(n1)CCC(NC(=O)CCC1CC1)C2 (stereo unspecified) | -9.69%
COc1cc(C)nc(N2CCN(C(=O)c3cc(Cl)c[nH]3)CC2)n1 | 7.32%
O=C(NCCCNC(=O)c1ccccc1)Nc1ccc(F)cc1F | 5.55%
COc1ccc(C2CCCCCN2S(C)(=O)=O)cc1 (stereo unspecified) | 3.86%
Cc1cc(C(=O)O)ccc1NS(=O)(=O)c1c(C)nn(C(C)C)c1C | 5.31%
CC(=O)N(C)CC(=O)NCC1(c2c(F)cccc2F)CCCC1 | -3.86%
N#Cc1ccc(N2CCN(c3ncccn3)CC2)c(C(F)(F)F)c1 | 36.3%
CC(C(=O)NCC1CCCCC1)S(=O)(=O)Cc1csc(-c2cccs2)n1 (stereo unspecified) | -9.44%
CCc1noc(CN(C)CCC(=O)Nc2ccc(C#N)c(Cl)c2)n1 | 22.5%
Cc1nc(C2CCCN2CCc2ccccn2)no1 (stereo unspecified) | 7.28%
Cc1csc(CCCNC(C)CC(=O)Nc2cccc(C)c2C)n1 (stereo unspecified) | 5.76%
COC(=O)C1(C)CCN(C(=O)NCCc2c(C)[nH]c3ccccc23)C1 (stereo unspecified) | 0.807%

SMILES | cytotoxicity at 10 µM
COc1ccc(CN2CCCCC2CNC(=O)OC(C)(C)C)cc1F (stereo unspecified) | -2.26%
Cc1ccc(N2C[C@@H]3OCCN(Cc4c(C)noc4C)[C@@H]3C2)nn1 | -1.62%
c1nc2c(c(N3CCOCC3)n1)CCNCC2 | -2.36%
COCCn1c2c(ccc1=O)CCN(C(=O)Cc1ccsc1)CC2 | 2.22%
CS(=O)(=O)N1CCO[C@@H]2CN(C(=O)C3CC(F)(F)C3)C[C@@H]2C1 | 6.19%
O=C(c1ccsc1)N1C[C@@H]2CCN(C(=O)c3cscn3)[C@@H]2C1 | 0.0861%
O=C(NCC1Cn2nnc(-c3ccoc3)c2CO1)c1ccc[nH]1 (stereo unspecified) | 2.61%
CN(C)C(=O)[C@@H]1C[C@@H]2CCN(Cc3ccncc3)C[C@@H]2O1 | 6.36%
Cc1ccc(-c2cnnc(NCC3CCOCC3)n2)o1 | -3.64%
O=C(NCC(O)c1cccc(F)c1)C1CCN(C2CCCCC2)CC1 (stereo unspecified) | 7.07%
COCC(=O)N1CC[C@]2(O)CCN(C(=O)CCc3ccsc3)C[C@@H]2C1 | 0.689%
CCc1nnsc1C(=O)N1CCCC(c2nc3ccccc3[nH]2)C1 (stereo unspecified) | 4.52%
Cn1c(CCC(=O)N2CCC3(CCCO3)CC2)nc2cccnc21 | 0.592%
COCC[C@]1(O)CCN(Cc2nnc(C)s2)C[C@H]1C | 8.62%
Cc1ncc(S(C)(=O)=O)c(N2CCCCCC2)n1 | -0.972%
O=C(O)CSc1nnc(-c2ccn[nH]2)n1-c1ccccc1C(F)(F)F | -3.85%
Cc1ccccc1CN1CCN(C(=O)c2cnc(C3CC3)[nH]c2=O)CC1 | 2.25%
CCc1cccc(CC)c1NC(=O)c1ccccc1N(C)S(C)(=O)=O | 11.4%
CCC[C@@H]1CN(Cc2c[nH]nc2-c2ccc(F)cc2)C[C@H]1NS(C)(=O)=O | 3.25%
Cc1nc(N2CCC(C(O)c3nccn3C)CC2)c2sccc2n1 (stereo unspecified) | -19.5%
Cc1ccc(F)c(OC2(C(=O)O)CCN(C(=O)C3CCCC3)CC2)c1 | 3.33%
CCN(Cc1cnn(CC)c1)C(=O)Cn1c(=O)ccc2ccccc21 | 2.37%
COc1cccc(NC(=O)CN2CCN(S(C)(=O)=O)CC2)c1 | -1%

SMILES | cytotoxicity at 10 µM
CN1CCN(Cc2ccc(-c3ccc4[nH]ccc4c3)nc2)CC1 | -9.17%
Cc1ccc(-c2nn(-c3cccc(F)c3)cc2CN(CCO)CCO)o1 | 8.43%
CCOC(=O)c1cc2c(=O)[nH]c(=O)n(CCc3ccccc3)c2nc1C | -6.28%
COC(=O)CCCn1ccnc1C(C)c1ccccc1 (stereo unspecified) | -6.73%
N[C@H]1CN(C(=O)Cc2cc(F)cc(Cl)c2)C[C@@H]1C1CC1 | 0.0152%
Cc1ccc2cc(CNCCCO)c(=O)[nH]c2c1 | 0.127%
Clc1ccccc1-c1nnc(CN2CCCC2Cn2cncn2)o1 (stereo unspecified) | -9.03%
CCC(CC)c1nnc(NC(=O)NC(C)Cn2cccn2)s1 (stereo unspecified) | 3.91%
Cc1cc(C(=O)N2CCCN(Cc3cnn(C)c3)CC2)no1 | -2.92%
CC(Oc1ccccc1)C(=O)N1CCCN(Cc2cscn2)CC1 (stereo unspecified) | -3.92%
OC(COCc1ccc2c(c1)OCO2)CN1CC(n2cccn2)C1 (stereo unspecified) | -5.89%
Cc1ccc(N2CCCC(NCc3cc(C)on3)C2)nn1 (stereo unspecified) | -4.8%
CCc1nc(C2CCCN(C(=O)c3ccc(F)cc3)C2)no1 (stereo unspecified) | -40.5%
COCc1cccc(CNCc2c(C)nn(C)c2N2CCOCC2)c1 | -8.93%
CC(c1nc(C2CC2)no1)N1CCN(Cc2ccccc2)CC1 (stereo unspecified) | -5%
CNC(=O)C1CCN(C(=O)c2cccn2Cc2cccs2)CC1 | -3.74%
CCCNC(=O)N1CCN(Cc2cc(C)no2)CC1 | -1.18%
Cc1cnn(C2CN(CC(=O)NCCc3ccccc3)C2)c1 | -0.956%
CC(C)c1nn(C)c(N2CCOCC2)c1CNC(C)c1cccs1 (stereo unspecified) | -5.06%
CC(C)c1noc(C(C)N2CCN(Cc3ccco3)CC2)n1 (stereo unspecified) | -7.67%
Cc1cnn(CCNCc2ccc(F)cc2Cl)c1 | -5.16%
Cc1ncsc1C(=O)NCCn1nc2ccccn2c1=O | 0.00307%
Cc1nc(C2CCCN2CC(=O)N(Cc2ccsc2)C2CC2)no1 (stereo unspecified) | -12.1%

SMILES | cytotoxicity at 10 µM
Fc1ccc(CN2CCCC2Cn2cccn2)c2ncccc12 (stereo unspecified) | -5.11%
Cn1ccc(CN2CCC(NC(=O)NC3CCCCC3)CC2)cc1=O | -6.26%
CCN(CC)C(=O)Cn1ccc2cc(NC(=O)C3CCCO3)ccc21 (stereo unspecified) | 1.35%
Cc1cnn(CC2CCCCN2Cc2noc(C3CC3)n2)c1 (stereo unspecified) | -9.32%
Cc1ncsc1C(=O)N(C)CCc1ccncc1 | -3.81%
Cc1cnn(CCNCc2csc(-c3ccc4c(c3)OCO4)n2)c1 | -6.41%
CCc1nc(CN2CCCC(NCc3ccc(C(N)=O)cc3)C2)no1 (stereo unspecified) | -12.3%
COc1ccccc1CC(=O)N1CCCC(n2nc(C)cc2C)C1 (stereo unspecified) | -4.48%
Cc1noc(C)c1CNCC1CCN(CC(O)c2ccccc2)CC1 (stereo unspecified) | -0.65%
Cc1nc(C)n(CC2CCCN(CCCOc3ccccc3)C2)n1 (stereo unspecified) | 3.15%
O=C(NCc1csc(Br)c1)c1ccncc1 | 4.38%
CN(C)Cc1cc(C2CCN(C(=O)C3CCCNC3)CC2)nn1C (stereo unspecified) | -8.67%
O=C(C1CCCCC1)N1C[C@H]2CNC[C@H]2C1 | -11.9%
c1cc(CN2CCc3c(nnn3CC3CC3)C2COCC2CC2)co1 (stereo unspecified) | 2.02%
c1ccc([C@@H]2CN(Cc3cccnc3)C[C@H]2c2cc[nH]n2)cc1 | -4.24%
O=C(NC1CC1)[C@@H]1CCO[C@@H]2CCN(Cc3ccsc3)C[C@H]21 | 4.4%
c1cncc(CN2CCc3c(nnn3CC3CC3)C2COCC2CC2)c1 (stereo unspecified) | 3.88%
C[C@@H]1C(=O)NC[C@H]2CN(Cc3ccsc3)C[C@H]21 | 4.22%
COCCN1C[C@@H]2CC[C@H]1CN(C(=O)CCc1c(C)nn(C)c1C)C2 | -8.6%
